Results taken from publication PMC4981499 (Nature, 2014).
≈ marks a conversion by molar mass, not a printed value.

What was measured:
[1] = tested on: NDM-1-positive K. pneumoniae N11-2218; experiment: Mouse systemic infection, organ bacterial load; type: in vivo, CD1 mice; details: s.c., spleen burden 48 h after infection
In short: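 Female CD1 mice, 7–9 weeks, infected i.p. with 2×10⁶ cfu K. pneumoniae N11-2218. Treated s.c. 30 minutes post infection with test compound, meropenem, their combination, or PBS. Euthanized at 48 h; spleen and liver were homogenized in PBS, serially diluted and plated on Brilliant Green agar for cfu counts.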

[2] = tested on: E. coli BW25113; experiment: MIC; type: cell-based; details: Escherichia coli
In short: (§1)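 Checkerboard microdilution with 8 concentrations each of meropenem and test compound in serial ½ dilutions, run in duplicate, and the mean was used. MIC was the lowest concentration with no growth. Each FIC was the concentration in the presence of the co-compound in a no-growth well divided by that compound's MIC; the FIC index is the sum of the two FICs.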

[3] = tested on: NDM-1-positive K. pneumoniae N11-2218; experiment: Mouse lethal systemic infection, survival; type: in vivo, CD1 mice; details: meropenem (10 mg/kg) alone or AMA (30 mg/kg) alone, single s.c. dose
In short: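 Female CD1 mice, 7–9 weeks, randomized 5 per cage. Infected i.p. with 5×10⁷ cfu K. pneumoniae N11-2218. A single s.c. dose was given 30 minutes post infection: meropenem 10 mg/kg, test compound 30 mg/kg, their combination, or PBS. Mice were monitored for endpoint until day 4. Preparation, infection and processing were done by two independent investigators for blinding.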

[4] = tested on: K. pneumoniae N11-2218; experiment: MIC; type: cell-based; details: meropenem alone; K. pneumoniae N11-2218 (CRE)
In short: as §1

C[C@@H](O)[C@H]1C(=O)N2C(C(=O)O)=C(S[C@@H]3CN[C@H](C(=O)N(C)C)C3)[C@H](C)[C@H]12 [meropenem]
Response of infection to meropenem monotherapy [1]: resistant to meropenem monotherapy at doses below 50 mg/kg | MIC [2]: 0.008 to 0.016 µg/mL (≈ 0.0209 to 0.0417 µM) | Prevention of lethal infection by monotherapy [3]: unable to prevent lethal infection | MIC [4]: 32 µg/mL (≈ 83.4 µM)
